Laboratory results published in PMC7725269 (ACS biomaterials science & engineering, 2019).

Columns and labels:
[1] = system: T47D cells; assay: Annexin V apoptosis flow cytometry; assay type: cell-based; conditions: 1 μM PA 1 or equivalent paclitaxel
[2] = molecular target: human recombinant DR5 (Homo sapiens, UniProt O14763); assay: Surface plasmon resonance against immobilized DR5; assay type: binding; conditions: SPR, immobilized DR5, running buffer pH 7.0
Summary of the method: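 About 2000 RU of recombinant human DR5 was EDC/NHS-coupled to a dextran chip from 10 ug/mL in 15 mM Na acetate pH 5.6, then ethanolamine-capped. Running buffer was 10 mM phosphate, 150 mM NaCl, 3 mM EDTA, 0.01% Tween 20. Analytes were quantified by A280 and tested at 62 nM targeting PA. Association was 8 min and dissociation 10 min at 30 uL/min, with 25 mM HCl 30 s regeneration.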

Chain of human recombinant DR5 (O14763 56-440): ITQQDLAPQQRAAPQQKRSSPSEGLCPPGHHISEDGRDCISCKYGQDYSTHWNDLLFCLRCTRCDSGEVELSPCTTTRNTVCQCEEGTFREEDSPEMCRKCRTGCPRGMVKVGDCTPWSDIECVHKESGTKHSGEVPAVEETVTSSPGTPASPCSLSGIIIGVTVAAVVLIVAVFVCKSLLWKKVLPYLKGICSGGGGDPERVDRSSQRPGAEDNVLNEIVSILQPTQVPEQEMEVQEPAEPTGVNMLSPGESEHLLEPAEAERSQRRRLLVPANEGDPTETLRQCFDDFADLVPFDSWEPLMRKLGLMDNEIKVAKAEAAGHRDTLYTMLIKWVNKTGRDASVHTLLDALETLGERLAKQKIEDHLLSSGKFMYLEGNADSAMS

| Compound | Annexin V binding / cell death (in words) [1] | Binding to DR5 (in words) [2] |
| --- | --- | --- |
| CC(=O)O[C@H]1C(=O)[C@@]2(C)[C@H]([C@H](OC(=O)c3ccccc3)[C@]3(O)C[C@H](OC(=O)[C@H](O)[C@@H](NC(=O)c4ccccc4)c4ccccc4)C(C)=C1C3(C)C)[C@]1(OC(C)=O)CO[C@@H]1C[C@@H]2O [Paclitaxel, paclitaxel] | statistically significant increase in annexin V binding |  |
| PEG2000-E2A6K(C12) [PA 4] |  | did not show any binding |
